Assay [1] is described as follows: inhibitors of TNFa-induced NFkB p65 translocation, primary screen, imaging, HUVEC, MLSMR starter and 10KST1 sets (AID 438;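 active = inhibition above 20% together with a positive visual image hit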;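 note: compound added about 3h40 before a 20 min TNFalpha stimulation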;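 for inhibition: signal is the nuclear over cytoplasmic p65 intensity ratio per well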). As to conditions: HUVEC TNFa-induced p65 nuclear translocation; cell count: measured here: nuclei count (cytotoxicity indicator), at 2.08 µM; inhibition: at 2 µM, stronger effect = higher value, 0% TNFa-plus-vehicle, 100% no-TNFa wells.
Assay [2] can be described thus: inhibitors of mutant huntingtin aggregation, primary screen, imaging, exon1htt(103Q)mCFP cells, high-content imaging (AID 483;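 active = visual image review flags a hit and inhibition of aggregation exceeds 20%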;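 note: compound exposure lasted 3 days before fixation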;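 for nuclei count: percent of the per-plate median nuclei count of sample wells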). As to conditions: exon1htt(103Q)mCFP cell line, aggregate imaging, at 2 µM; inhibition of aggregation: stronger effect = higher value; nuclei count: measured here: cell count, toxicity.
Assay [3] is described as follows: inhibitors of E-selectin induction by TNFa, primary screen, imaging, HUVEC, immunofluorescence, MLSMR starter and 10KST1 sets (AID 487;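 active = visually confirmed hit in the image check and inhibition above 20%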;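 for inhibition: signal is fraction of cell area covered by stained E-selectin grains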;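 for nuclei count: 100% = median nuclei count of all wells on the same plate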). Conditions: HUVEC TNFalpha-induced E-selectin immunofluorescence imaging, at 2 µM; inhibition: stronger effect = higher value; nuclei count: measured here: cell number, toxicity.
In assay [4] the target is Voltage-gated potassium channel subunit beta-2 (Rattus norvegicus) (UniProt P62483). Kind of assay: KvBeta enzyme negative modulators, primary screen, biochemical, NADPH fluorescence (AID 622).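 Note: slope of raw intensity against log time taken from 70 to 1610 s.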 Conditions: recombinant KvBeta, 4-cyanobenzaldehyde reduction, at 10 µM, stronger effect = higher value.
Chain of Voltage-gated potassium channel subunit beta-2 (Rattus norvegicus) (P62483 whole entry, looked up): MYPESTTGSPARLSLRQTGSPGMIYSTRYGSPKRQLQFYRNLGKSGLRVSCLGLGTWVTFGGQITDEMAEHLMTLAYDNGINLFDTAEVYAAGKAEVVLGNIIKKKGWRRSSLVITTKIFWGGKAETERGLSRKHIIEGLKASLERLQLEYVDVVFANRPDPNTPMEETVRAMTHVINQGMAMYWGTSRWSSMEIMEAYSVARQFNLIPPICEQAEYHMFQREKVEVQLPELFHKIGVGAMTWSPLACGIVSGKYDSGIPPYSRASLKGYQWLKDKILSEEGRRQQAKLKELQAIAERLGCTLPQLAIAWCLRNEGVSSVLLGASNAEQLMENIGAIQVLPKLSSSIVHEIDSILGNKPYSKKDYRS
The target is the same in assay [5]. Kind of assay: KvBeta positive modulators, primary screen, biochemical, NADPH fluorescence (AID 623;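 active = NADPH fluorescence slope more negative than the mean of all samples by about 3 SD, 99.7% confidence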;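 note: fluorescence intensity change per second fitted from 20 to 320 s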). As to conditions: Recombinant KvBeta, NADPH fluorescence decrease slope, 10 min; at 10 µM; stronger effect = lower value.
Assay [6] addresses Alpha-2C adrenergic receptor (Homo sapiens) (UniProt P18825). Kind of assay: modulators of alpha2C/GIRK thallium flux, primary screen, cell-based, HEK293 alpha2C/GIRK1/2 (AID 624;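 active = fluorescence slope after compound addition differing from the mean of all screened samples at 99.7% confidence, in either direction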;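 note: slope of fluorescence ratio to pre-addition baseline per second over 15 to 24 s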). As to conditions: thallium flux BTC fluorescence, at 10 µM, actives lie on both sides.
The nature of assay [7]: inhibitors of larval lipid processing in zebrafish, primary screen, whole organism, PED6 fluorescence, gall bladder and intestine (AID 686;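 active = a full or partial loss of lipid-probe fluorescence in the fish gall bladder, intestine or both, judged by eye; inactive = no fluorescence loss, or compound toxic to the fish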;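 note: larvae 5 to 7 days old with five fish per well; signal comes from phospholipase A2 cleavage of quenched PED6 carried via bile; overnight exposure to compound and PED6 before scoring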). As to conditions: Zebrafish larvae PED6 lipid processing, fluorescence scoring; screened at 20 µM (by protocol). A digest of the protocol:
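Also added: quenched phospholipase substrate PED6, 100 nM final, ingested by larvae; System: zebrafish larvae, 5-7 d; Quantity: 5 larvae per well; Compound: 20 µM single dose; Schedule: overnight compound and PED6 incubation; Read-out: visual per-well fluorescence inhibition score; Measured by: By-eye fluorescence microscopy; Medium: E3.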

Assay [8] is described as follows: inhibitors of Sendai virus-induced IRF3 signaling, primary screen, TLR/RLR signaling modifier project, cell-based, Sendai virus stimulus, luciferase, 10K MLSCN set (AID 602276;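 active = inhibition at or above 50% at 10 µM; inactive = inhibition below 50%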;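 note: firefly luciferase from ISG56 promoter only with Renilla not read in this screen; 0% = Sendai virus plus DMSO and 100% = medium plus DMSO without virus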). Conditions: HEK293 RL24 IRF3 luciferase reporter, at 10 µM, stronger effect = higher value. For orientation: A reporter such as luciferase makes a cellular process visible.
Assay [9] in a line: inhibitors of poly I:C-induced TLR3 signaling, primary screen, cell-based, poly I:C stimulus, luciferase, 10K MLSCN set (AID 602277;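 active = inhibition of the reporter signal at or above 50%; inactive = inhibition below 50%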). Conditions: HEK293-TLR3 RL24 IRF3 luciferase reporter, at 10 µM, stronger effect = higher value.

Calls of active or inactive are those of the source.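 Rule for the calls, unless noted: active = fluorescence slope higher than the sample average by over 3 SD (cut at about -0.22 in these data, passing the limit was not always enough); inactive = the rest.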

The text below walks through data of PubChem BioAssay.

Chain of Alpha-2C adrenergic receptor (Homo sapiens) (P18825 whole entry, looked up): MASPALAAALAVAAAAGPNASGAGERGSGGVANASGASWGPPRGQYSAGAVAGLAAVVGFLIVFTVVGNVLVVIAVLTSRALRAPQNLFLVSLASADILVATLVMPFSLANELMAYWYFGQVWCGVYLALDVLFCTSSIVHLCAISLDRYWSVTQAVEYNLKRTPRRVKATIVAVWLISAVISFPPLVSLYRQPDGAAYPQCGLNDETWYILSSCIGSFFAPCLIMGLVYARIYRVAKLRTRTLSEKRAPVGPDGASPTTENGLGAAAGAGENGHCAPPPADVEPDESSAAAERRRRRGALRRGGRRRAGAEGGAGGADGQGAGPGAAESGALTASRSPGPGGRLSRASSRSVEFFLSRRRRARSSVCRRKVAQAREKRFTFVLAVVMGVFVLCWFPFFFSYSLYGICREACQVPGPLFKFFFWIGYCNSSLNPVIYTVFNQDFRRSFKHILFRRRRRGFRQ

By inhibition is commonly meant the drop in the measured response relative to a control, in per cent. For the compound `COC(=O)c1ccc2c(=O)n(NC(C)=O)c(=S)[nH]c2c1`, the cell count in assay [1] worked out at 627. In addition, the inhibition in assay [1] is 8.7% (inactive); in [3], -73.1% (inactive); in [8], 2.98% (inactive); in assay [9], -0.555% (inactive). Moreover, the inhibition of aggregation in assay [2] is -5% (inactive). In addition, the nuclei count came to 108% in assay [2] and 114% in [3]. The fluorescence slope in [4] was -0.367 (inactive). The NADPH fluorescence slope in [5] was -6.6e-05 (inactive). Also, in assay [6], the slope was 0.00487 (inactive). Further, the compound was called inactive in assay [7].

Turning to `CCOc1ccc(CCNc2nc3c(c(=O)n(C)c(=O)n3C)n2CC)cc1OCC`, the cell count in assay [1] was found to be 602. Also, the inhibition is 6.3% (inactive) in assay [1], -23.5% (inactive) in [3], 18.8% (inactive) in [8] and 9% (inactive) in assay [9]. In assay [2], the inhibition of aggregation was -0.6% (inactive). Besides, the nuclei count in assay [2] is 89.6%; in [3] it was 119%. In addition, the fluorescence slope in assay [4] is -0.305 (inactive). The NADPH fluorescence slope in assay [5] is 3.7e-06 (inactive). In addition, the slope in [6] is 0.00587 (inactive). For the same compound, the compound was classed as inactive in assay [7].

For `O=C(NC1CCCCC1NC(=O)c1ccco1)c1ccco1` (stereo unspecified), the cell count in [1] came to 726. Further, the inhibition in assay [1] is 10.2% (inactive); in [3], 65.3% (inactive); in assay [8], -10.8% (inactive); in [9], -8.21% (inactive). Further, in assay [2], the inhibition of aggregation was -7.6% (inactive). Also, the results for the nuclei count in [2] and in assay [3] were 108% and 112%, respectively. Also, in [4], the fluorescence slope is -0.384 (inactive). In addition, the NADPH fluorescence slope in assay [5] was -1.6e-05 (inactive). Moreover, the slope in assay [6] is 0.00439 (inactive). Moreover, the outcome in assay [7] was inactive.

With `COc1ccc(S(=O)(=O)Nc2ccccc2SC)cc1C`, the cell count in [1] stood at 664. Also, the inhibition in assay [1] was -7.1% (inactive); in assay [3], -125% (inactive); in assay [8] it was 12.4% (inactive); in assay [9], 22.4% (inactive). Besides, the inhibition of aggregation in assay [2] is 12.2% (inactive). The nuclei count is 102% in assay [2] and 105% in assay [3]. Besides, the fluorescence slope in assay [4] was -0.346 (inactive). Further, in [5], the NADPH fluorescence slope is 1.3e-05 (inactive). Also, the slope in assay [6] was 0.00618 (inactive). The call in assay [7] was inactive.

For the compound `CC(C)OC(=O)c1cc(NC(=O)C2C3CCC(O3)C2C(=O)O)cc(C(=O)OC(C)C)c1` (stereo unspecified), in assay [1], the cell count worked out at 418. Further, the inhibition in assay [1] was 4.2% (inactive); in assay [3] it was -49.1% (inactive); in [8], 20.3% (inactive); in assay [9] it was 13.2% (inactive). Further, in assay [2], the inhibition of aggregation was 7.3% (inactive). In addition, the nuclei count in assay [2] is 108%; in assay [3], 113%. Further, the fluorescence slope in assay [4] is -0.454 (inactive). Besides, the NADPH fluorescence slope in [5] is -5.2e-05 (inactive). In assay [6], the slope is 0.00511 (inactive). Further, the outcome in [7] was inactive.

In the case of `CSc1ncc(Cl)c(C(=O)Nc2ccc(S(=O)(=O)N3CCOCC3)cc2)n1`, the cell count in assay [1] was 288. For the same compound, the inhibition in [1] is -0.8% (inactive); in assay [3], 2.7% (inactive); in assay [8], 4.78% (inactive); in [9] it was 0.446% (inactive). Also, in [2], the inhibition of aggregation is -8.6% (inactive). Also, the nuclei count in [2] stood at 101%; in assay [3], 131%. Further, in assay [4], the fluorescence slope is -0.433 (inactive). For the same compound, the NADPH fluorescence slope in assay [5] was -5.7e-05 (inactive). Also, the slope in [6] is 0.00479 (inactive). Moreover, the result in [7] was inactive.

In the case of `CCN(CC)C(=O)C1CCN(CC2CC=CCC2)CC1` (stereo unspecified), the cell count in assay [1] was 377. In addition, the inhibition in assay [1] was -8.2% (inactive); in assay [3], -22.3% (inactive); in assay [8], -1.94% (inactive); in assay [9], 9.42% (inactive). In addition, the inhibition of aggregation in assay [2] is 12.3% (inactive). For the same compound, the results for the nuclei count in assay [2] and in assay [3] were 110% and 76.6%, respectively. In assay [4], the fluorescence slope was -0.361 (inactive). The NADPH fluorescence slope in assay [5] is 2.7e-06 (inactive). In addition, the slope in assay [6] was 0.00638 (inactive). Also, the compound was classed as inactive in [7].

As to `COc1ccc(C(=O)Nc2ccc(Cl)c(Cl)c2)c(OC)n1`, the cell count in assay [1] is 799. Further, the inhibition in assay [1] was -7.1% (inactive); in assay [3], -145% (inactive); in assay [8] it was -13.7% (inactive); in [9], -67% (inactive). Moreover, the inhibition of aggregation in [2] is -20.2% (inactive). Also, the nuclei count in [2] came to 111%; in [3], 137%. Moreover, in [4], the fluorescence slope was -0.364 (inactive). Besides, the NADPH fluorescence slope in [5] was -6.9e-05 (inactive). Besides, the slope in assay [6] is 0.00581 (inactive). The outcome in [7] was inactive.

As to `Cn1c(CN2CCCCC2)nc2cc(NC(=O)c3ccccc3)ccc21`, the cell count in [1] turned out to be 435. The inhibition in assay [1] was -0.8% (inactive); in assay [3], 2.3% (inactive); in assay [8], -17.4% (inactive); in assay [9] it was 98.6% (active). Besides, in assay [2], the inhibition of aggregation was 3.4% (inactive). Further, the nuclei count in [2] was found to be 85.3%; in assay [3], 92.4%. Besides, the fluorescence slope in assay [4] is -0.438 (inactive). Further, the NADPH fluorescence slope in [5] was -9.5e-07 (inactive). The slope in [6] is 0.00451 (inactive). For the same compound, the result in [7] was inactive.

For `Cc1cc(C)nc(N2CCC(C(=O)Nc3ccc(Oc4ccccc4)cc3)CC2)n1`, the cell count in [1] came out at 706. For the same compound, the inhibition in assay [1] is -15% (inactive); in assay [3], -54.3% (inactive); in assay [8], 13% (inactive); in assay [9] it was 11% (inactive). Besides, the inhibition of aggregation in assay [2] is -11% (inactive). Besides, the nuclei count in assay [2] is 122%; in assay [3], 116%. The fluorescence slope in assay [4] is -0.432 (inactive). Besides, the NADPH fluorescence slope in assay [5] is -5.6e-05 (inactive). In [6], the slope is 0.00595 (inactive). In assay [7], the result was inactive.

For `COC(=O)C1=C(C)N(Cc2ccco2)C(=O)C1`, in assay [1], the cell count was determined as 302. Besides, the inhibition in assay [1] is 0.7% (inactive); in assay [3], -12.5% (inactive); in [8], 8.55% (inactive); in assay [9], 8.79% (inactive). The inhibition of aggregation in [2] is 26.2% (inactive). Besides, the nuclei count in [2] was 99.6%; in [3] it was 101%. For the same compound, in assay [4], the fluorescence slope was -0.42 (inactive). Besides, the NADPH fluorescence slope in assay [5] is -3.5e-05 (inactive). In addition, the slope in assay [6] was 0.00527 (inactive). For the same compound, in assay [7], the outcome was inactive.

Consider `O=C(CSc1nnc(-c2ccc(Br)cc2)n1C1CCCCC1)N1CCCC1`, for which the cell count in assay [1] is 306. The inhibition in assay [1] was -17.8% (inactive); in [3], 4.3% (inactive); in assay [8], -3.56% (inactive); in [9] it was -4.51% (inactive). Moreover, in assay [2], the inhibition of aggregation is 5.3% (inactive). The nuclei count in [2] came to 101%; in [3], 81.3%. The fluorescence slope in assay [4] was -0.371 (inactive). Further, the NADPH fluorescence slope in [5] was 1.5e-05 (inactive). For the same compound, the slope in assay [6] was 0.00599 (inactive). Moreover, the result in assay [7] was inactive.

Regarding `Cc1ccc(S(=O)(=O)NCC(=O)OCC(=O)Nc2ncc(Cl)cc2Cl)cc1`, the cell count in [1] came out at 412. Besides, the inhibition is -0.4% (inactive) in assay [1], -42.3% (inactive) in assay [3], 17.2% (inactive) in assay [8] and 25.7% (inactive) in assay [9]. In assay [2], the inhibition of aggregation was -19.2% (inactive). For the same compound, the nuclei count in assay [2] worked out at 115%; in assay [3], 114%. Further, the fluorescence slope in assay [4] is -0.465 (inactive). Further, the NADPH fluorescence slope in assay [5] is -4.6e-05 (inactive). Besides, in assay [6], the slope was 0.00472 (inactive). Besides, the outcome in assay [7] was inactive.
